Screens deposited in PubChem by Broad Institute.
An excerpt weighted towards active compounds, which were near 3.1% of everything screened.
T cruzi inh – inhibitors of intracellular T. cruzi growth, primary screen, luminescence, NIH3T3 host cells; T. cruzi beta-gal in NIH3T3, 90 h; 1.4% of 300,000 active; inhibition, % (test concentration not listed);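 active = mean inhibition across valid replicates above about 55%, limit read from the data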;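 also: signal also drops with host cell toxicity which is not excluded here; 0% = plate median of DMSO wells and 100% = zero luminescence signal; higher percent means less beta-gal luminescence so fewer parasites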
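System: Mouse NIH/3T3 fibroblasts infected with β-gal-expressing T. cruzi Tulahuen C4 | Quantity: NIH/3T3 cells, 5,000 per well | Reagent: 5000 reporter trypomastigotes per well | Dosing: Compound pinned at 50 nL/well, DMSO | Schedule: 3 h host attachment, then at least 90 h co-culture | Detection: GalScreen luminescence, 60 min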
CSC inhib – cancer stem cell viability inhibitors, primary screen, luminescence. cancer stem cell-like cells viability. inhibition, % at 7.5 µM. 1.1% of 300,000 active; in the data active = inhibition above about 75%; tested in HMLE shEcad cells
PolyA inh – polyadenylation inhibitors in yeast reporter cells, primary screen, luminescence, S. cerevisiae; 0.02% of 300,000 active; activity score, % at 12 µM; S. cerevisiae SKY197-pL101 polyadenylation reporter, beta-gal luminescence; efflux-impaired pdr1/pdr3 knockout yeast; score 100 = 6 SD above DMSO; AID 1875, 2009;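 active = lowest replicate activity score at least 50, where 100 means six control SD above control mean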;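 also: yeast exposed to compound for 9 h at 30 °C; higher score means more reporter readthrough which indicates perturbed polyadenylation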
Beta apoptosis – inhibitors of cytokine-induced beta cell apoptosis, primary screen, luminescence. INS-1E cytokine-induced death, ATP luminescence, 48 h; percent of positive-control rescue, neutral wells zero. AID 435005, 2010. protection from apoptosis, % (test concentration not listed). 0.8% of 300,000 active;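 active = Every replicate reaches about 75%, or at least half do and their mean reaches it too, limit read from the data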;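 also: 0% = cytokine-treated negative control wells and 100% = positive control rescue; higher means more ATP so stronger rescue from cytokine killing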
HIF activator – HIF pathway transcriptional activators, primary screen, cell-based, U2OS HRE-luciferase, luminescence; 0.32% of 300,000 active; AID 1910, 2009; activation, % at 7.5 µM (by protocol); U2OS HRE-luciferase reporter; normalized: DMSO 0%, desferrioxamine 100%;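 active = mean activation of at least 10% of the iron chelator positive control signal, with at least half of replicates also reaching 10%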
Calb FLC – C. albicans growth inhibition with fluconazole, primary screen, CaCi-2 strain, Alamar Blue fluorescence | AID 1979, 2009 | C. albicans CaCi-2 + fluconazole, 48 h | 0.57% of 300,000 active | growth inhibition, % (concentration not given with the values);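 active = growth inhibition above about 58% in most replicates, limit read from the data, passing the limit was not always enough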;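 also: all wells also contain fluconazole at 8 µg/ml as a sub-toxic cotreatment; 0% = median of DMSO wells and 100% = median of geldanamycin control wells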
* hit, by the source's call; ? = inconclusive; / = no result given.

SMILES	T cruzi inh	CSC inhib	PolyA inh	Beta apoptosis	HIF activator	Calb FLC
Cc1ccc(-c2cc(C(F)F)n3ncc(C(=O)N4CCCc5ccccc54)c3n2)cc1	10	-18	6	7	-2	2
Cc1nc2ccc(NC(=O)c3cc(S(=O)(=O)N(C)c4ccccc4)ccc3Cl)cc2s1	-24	5	15	80*	0	-2
CCOc1ccc(CN2CCNC(=O)C2CC(=O)NCc2csc(C(C)C)n2)cc1 (stereo unspecified)	1	/	4	/	-3	-10
COc1ccc(/C=C/c2ccncc2)cc1	74*	8	0	-1	3	-28
COC(=O)c1ccc(-c2sc3nc(N4CCOCC4)c4c(c3c2N)CCCC4)o1	67*	28	-1	6	0	-2
Cc1[nH]n(-c2ccccc2)c(=O)c1/C=N/NC(=O)c1ccc(O)cc1O	-11	/	-16	/	1	-16
COc1ccc(-n2nc([N+](=O)[O-])c(=NCCc3cccc(C)c3)n2O)cc1	63*	-3	-15	-4	0	0
COc1ccc(C(=O)C2CCCN(Cc3cnc(N4CCOCC4)s3)C2)cc1F (stereo unspecified)	38	1	0	0	-2	-8
O=C1CC(C(=O)N2CCN(c3ccccn3)CC2)CN1Cc1ccccc1Cl (stereo unspecified)	-7	/	8	-5	0	5
COc1ccccc1N(Cc1ccccc1)S(=O)(=O)c1cccc(C(=O)Nc2ccc(C)cn2)c1	62*	2	16	23	-3	7
Cc1cc(OCC(=O)NCCc2ccc(Cl)cc2)c2c(C)cc(=O)oc2c1	15	-4	-15	10	-1	/
O=C(Nc1ccncc1)Nc1ccc(Cl)cc1Cl	55*	4	5	3	1	32
COc1ccc(CNC(=O)Cn2c(=O)n(CCC(=O)N3CCCCC3)c(=O)c3sccc32)cc1	1	-15	7	1	0	-4
COc1ccc([N+](=O)[O-])cc1N(CC(=O)N1CCN(Cc2ccccc2)CC1)S(C)(=O)=O	-9	-5	19	-4	2	-9
COc1cc(OC)cc(C(=O)NNC(=O)Cc2ccc(OC)c(S(=O)(=O)N3CCOCC3)c2)c1	-16	16	10	5	0	110*
N/C(Cc1ccc(Cl)cc1Cl)=N\OC(=O)c1ccccc1	6	-14	-110	11	0	118*
Cc1cc(NC(=O)C2CC(=O)N(c3cccc(Cl)c3)C2)no1 (stereo unspecified)	-7	13	1	-3	0	3
Cc1ccc(N2NC(=O)/C(=C/c3ccc(-c4ccc(Cl)c(C(=O)O)c4)o3)C2=O)cc1C	-9	0	25	/	0	2
COc1ccccc1NS(=O)(=O)c1cccc(NC(=O)Nc2cccc(Cl)c2)c1	62*	-15	-2	21	-1	20
CC1CCc2sc3ncnc(N4CCN(CCO)CC4)c3c2C1 (stereo unspecified)	10	-30	18	2	0	-14
CC(=O)Nc1ccc2c(c1)CCCC2	/	-2	1	2	0	11
O=C(N/N=C/c1ccc(N2CCCCC2)o1)C(O)(c1ccccc1)c1ccccc1	4	-2	?	5	-1	-18
O=S(=O)(c1ccc(F)cc1)N1CCN(c2ccccn2)CC1	-10	2	3	/	0	6
CCc1ccc2nc(N(CCN(C)C)C(=O)c3ccc4ncsc4c3)sc2c1	64*	13	18	-7	1	0
CCCn1c(N)c(N(CCOC)C(=O)CSc2c(Cl)cccc2Cl)c(=O)[nH]c1=O	/	-9	/	7	/	/
SMILES	T cruzi inh	CSC inhib	PolyA inh	Beta apoptosis	HIF activator	Calb FLC
O=C(Nc1ccc(Cl)cc1)NN1CC(=O)N(c2cccc(C(F)(F)F)c2)CC1=O	3	-9	-16	-2	29*	2
CCC(C)c1ccc(NC(=S)NC2CCN(Cc3ccccc3)CC2)cc1 (stereo unspecified)	24	36	-18	111*	0	-5
Cc1cc(O)ccc1Nc1nc2ccccc2nc1Nc1ccc(O)cc1C	-4	20	8	1	2	38
O=c1c2ccccc2[nH]c(=S)n1CCCN1CCN(c2ccccc2)CC1	58*	24	-4	0	0	12
COc1ccc(NCc2nc3ccccc3n2CCOc2ccccc2)cc1	69*	-7	6	-13	1	-19
CCOc1ccc(Nc2nc(N3CCCC3)nc(N3CCN(c4ccc(OC)cc4)CC3)n2)cc1	61*	/	14	22	0	3
Cc1nc(Nc2ccc(Cl)cc2)c2nnn(Cc3ccccc3)c2n1	17	6	0	8	-1	25
Cc1ccc(-c2c[n+](CC(=O)OCc3ccccc3)c3n2CCC3)cc1	3	6	17	-2	0	4
Cc1oc(-c2ccc(-c3ccccc3)cc2)nc1CN1CCN(CC(=O)N(C)C)CC1	17	-12	-6	/	0	-17
COc1cc2c(cc1OC)C(c1ccc(Br)cc1)NCC2 (stereo unspecified)	57*	-15	3	0	0	12
COc1cc(OC)cc(-c2sc3ccc(OC)cc3c2C#CC2(N)CCCCC2)c1	/	104*	/	7	/	/
Clc1ccc2c(N/N=C/c3ccccc3Br)ccnc2c1	55*	50	-12	43	/	-5
CC(C)N(Cc1ccccc1)S(=O)(=O)c1cccs1	6	/	2	/	0	-8
Cc1ccc2sc(N(CCCN(C)C)C(=O)CCS(=O)(=O)c3ccccc3)nc2c1C	63*	56	-7	-3	-1	-6
O=C(Nc1nc2ccccc2n1Cc1ccc(Cl)cc1)c1ccco1	76*	20	-23	29	0	24
CCn1c(NCc2cc(Br)ccc2NS(=O)(=O)c2ccc(C)cc2)nc2ccccc21	64*	17	-7	10	-1	0
Cc1ccc(/C=C/S(=O)(=O)NCCC(=O)NCc2ccccc2F)cc1	/	2	/	0	/	/
CC1(C)Cc2c(C#N)c(NC3CCCCC3)nc(-c3ccco3)c2CO1	9	77*	-12	-3	0	21
CN1CC(c2ccccn2)C2(SC(=S)N(Cc3ccccc3)C2=O)C12C(=O)Nc1ccccc12 (stereo unspecified)	15	28	21	6	0	-9
N#Cc1ccc(-c2ccccc2)nc1SCC(=O)c1cccc(Cl)c1	-5	-16	2	-7	-1	3
O=S(=O)(Nc1nc2ccccc2nc1Nc1cccc(S(=O)(=O)N2CCCCC2)c1)c1ccccc1	-48	124*	-8	57	-2	6
Cn1c(/C=C/c2ccc([N+](=O)[O-])o2)nc2ccccc2c1=O	67*	110*	-97	106*	-6	4
